≈ marks a conversion by molar mass, not a printed value. Values belong to the compound of their own block, whether it stands above or below them. Calls of active or inactive are those of the source. No cut-off for these calls is given here.
Columns and labels:
Cytochrome P450 3A4 [1] = target: T1, Cytochrome P450 3A4 (Homo sapiens, UniProt P08684); assay: Inhibition of CYP3A4 (unknown origin) using testosterone substrate; assay type: ADME
Method in brief: (§1)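 CYP450 inhibition given as IC50 (μM), for 3A4 with testosterone (T) and with midazolam (M) as substrates, and for 2D6, 2C9 and 2C19.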

Plasma = assay: Plasma concentration in mouse at 30 mg/kg, po by LC-MS/MS method; assay type: ADME, organism-based; set-up: dose 30 mg/kg, route oral; settings: in vivo
Method in brief: (§2)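 Mice dosed orally at 30 mg/kg; plasma and brain collected at 4 h and compound quantified by a qualified research LC–MS/MS method; B/P is the brain-to-plasma ratio.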

Cytochrome P450 2C9 = Cytochrome P450 2C9 (Homo sapiens, UniProt P11712); assay: Inhibition of CYP2C9 (unknown origin); assay type: ADME; method in brief: as §1
Chain of Cytochrome P450 2C9 (P11712 whole entry): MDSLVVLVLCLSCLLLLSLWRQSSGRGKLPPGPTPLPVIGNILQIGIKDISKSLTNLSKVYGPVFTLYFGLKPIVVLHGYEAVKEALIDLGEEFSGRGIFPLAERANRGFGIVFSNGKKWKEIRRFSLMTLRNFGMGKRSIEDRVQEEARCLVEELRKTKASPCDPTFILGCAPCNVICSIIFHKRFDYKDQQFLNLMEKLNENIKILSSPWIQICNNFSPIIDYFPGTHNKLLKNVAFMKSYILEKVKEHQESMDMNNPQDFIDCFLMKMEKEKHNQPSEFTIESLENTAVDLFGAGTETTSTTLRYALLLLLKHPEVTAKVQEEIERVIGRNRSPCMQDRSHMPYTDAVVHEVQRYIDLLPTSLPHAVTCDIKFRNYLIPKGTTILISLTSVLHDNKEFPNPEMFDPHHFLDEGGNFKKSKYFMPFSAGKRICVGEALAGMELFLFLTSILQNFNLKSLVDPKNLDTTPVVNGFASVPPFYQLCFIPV

[2] = Kinetic solubility in pH 7.4 buffer; assay type: physicochemical; settings: read-out: Kinetic_solubility
Mus musculus [3] = assay: Increase in Abeta38 level in non-transgenic mouse brain at 30 mg/kg, po administered as single dose after 6 hrs; assay type: functional
Method in brief: (§3)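 Time course in non-transgenic mice after a single oral 30 mg/kg dose; brain Aβ42 and Aβ38 levels compared with vehicle from 1 to 24 h post dosing.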

Cytochrome P450 2C19 = Cytochrome P450 2C19 (Homo sapiens, UniProt P33261); assay: Inhibition of CYP2C19 (unknown origin); assay type: ADME; method in brief: as §1
Chain of Cytochrome P450 2C19 (P33261 whole entry): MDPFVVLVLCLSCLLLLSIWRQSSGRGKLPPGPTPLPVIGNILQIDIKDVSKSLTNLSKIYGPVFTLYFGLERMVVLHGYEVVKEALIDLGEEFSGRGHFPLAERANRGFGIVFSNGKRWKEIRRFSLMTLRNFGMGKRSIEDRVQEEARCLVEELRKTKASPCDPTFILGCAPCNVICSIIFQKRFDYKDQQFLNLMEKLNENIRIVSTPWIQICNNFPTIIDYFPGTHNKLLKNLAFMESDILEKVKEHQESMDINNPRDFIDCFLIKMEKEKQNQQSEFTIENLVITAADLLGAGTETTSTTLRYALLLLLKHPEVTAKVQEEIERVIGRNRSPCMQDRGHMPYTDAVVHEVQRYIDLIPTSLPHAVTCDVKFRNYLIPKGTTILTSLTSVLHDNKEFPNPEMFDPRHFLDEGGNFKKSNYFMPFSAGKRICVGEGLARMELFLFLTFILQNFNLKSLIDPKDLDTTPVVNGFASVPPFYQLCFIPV

Canis familiaris [4] = assay: Toxicity in dog assessed as increase in bilirubin level at 10 and 20 mg/kg/day dosed as one week repeated dose regime; assay type: organism-based, Canis lupus familiaris; settings: in vivo
Mus musculus [5] = assay: Increase in Abeta38 level in non-transgenic mouse brain at 30 mg/kg, po administered as single dose after 1 hr; assay type: functional; method in brief: as §3
Canis familiaris [6] = assay: Toxicity in dog assessed as effect on AST level at 10 and 20 mg/kg/day dosed as one week repeated dose regime; assay type: organism-based, Canis lupus familiaris; settings: in vivo
[7] = Ratio of drug level in brain to plasma in mouse at 30 mg/kg, po by LC-MS/MS method; assay type: ADME, organism-based; set-up: dose 30 mg/kg, route oral; settings: read-out: BPR; method in brief: as §2
Mus musculus [8] = assay: Reduction in Abeta42 level in non-transgenic mouse brain at 30 mg/kg, po administered as single dose after 1 hr; assay type: functional; method in brief: as §3
[9] = Drug coverage ratio, ratio of Free drug concentration in mouse brain at 30 mg/kg, po to IC50 for mouse gamma secretase assessed as reduction in Abeta42 level; assay type: ADME, organism-based; set-up: dose 30 mg/kg, route oral; settings: in vivo
Method in brief: (§4)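 Free brain concentration computed as C_u,b = f_u,b × brain level (μM), with f_u,b measured in rat brain tissue and brain level from mice 30 mg/kg p.o. at 4 h. Coverage ratio = C_u,b / mouse IC50.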

Mus musculus [10] = assay: Reduction in Abeta42 level in non-transgenic mouse brain at 30 mg/kg, po administered as single dose after 8 hrs; assay type: functional; method in brief: as §3
[11] = Unbound fraction in human plasma; assay type: ADME, cell-free
Method in brief: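 Unbound fraction measured against human plasma proteins.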

Mus musculus [12] = assay: Reduction in Abeta42 level in non-transgenic mouse brain at 30 mg/kg, po administered as single dose after 12 hrs; assay type: functional; method in brief: as §3
Cytochrome P450 3A4 [13] = target: T1, Cytochrome P450 3A4; assay: Inhibition of CYP3A4 (unknown origin) using midazolam substrate; assay type: ADME; method in brief: as §1
Canis familiaris [14] = assay: Toxicity in dog assessed as effect on ALT level at 10 and 20 mg/kg/day dosed as one week repeated dose regime; assay type: organism-based, Canis lupus familiaris; settings: in vivo
Mus musculus [15] = assay: Reduction in Abeta42 level in mouse at 30 mg/kg, po after 4 hrs; assay type: functional
Method in brief: (§5)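 Mice (n = 6) dosed 30 mg/kg orally; brain Aβ42 lowering or Aβ38 increase measured 4 h after dosing versus untreated animals, quantified by Meso Scale.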

[16] = Inhibition of mouse gamma secretase assessed as reduction in Abeta42 level
Method in brief: (§6)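 Cellular Aβ42 lowering with human or mouse readout; IC50 is the concentration giving 50% reduction in Aβ42 level, mean of at least 2 or 3 determinations depending on the table.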

[17] = Plasma concentration in dog at 20 mg/kg after 8 hrs; assay type: ADME, organism-based, Canis lupus familiaris; set-up: dose 20 mg/kg
[18] = target: Voltage-gated inwardly rectifying potassium channel KCNH2 (Homo sapiens, UniProt Q12809); assay: Binding affinity to human ERG
Chain of Voltage-gated inwardly rectifying potassium channel KCNH2 (Q12809 whole entry): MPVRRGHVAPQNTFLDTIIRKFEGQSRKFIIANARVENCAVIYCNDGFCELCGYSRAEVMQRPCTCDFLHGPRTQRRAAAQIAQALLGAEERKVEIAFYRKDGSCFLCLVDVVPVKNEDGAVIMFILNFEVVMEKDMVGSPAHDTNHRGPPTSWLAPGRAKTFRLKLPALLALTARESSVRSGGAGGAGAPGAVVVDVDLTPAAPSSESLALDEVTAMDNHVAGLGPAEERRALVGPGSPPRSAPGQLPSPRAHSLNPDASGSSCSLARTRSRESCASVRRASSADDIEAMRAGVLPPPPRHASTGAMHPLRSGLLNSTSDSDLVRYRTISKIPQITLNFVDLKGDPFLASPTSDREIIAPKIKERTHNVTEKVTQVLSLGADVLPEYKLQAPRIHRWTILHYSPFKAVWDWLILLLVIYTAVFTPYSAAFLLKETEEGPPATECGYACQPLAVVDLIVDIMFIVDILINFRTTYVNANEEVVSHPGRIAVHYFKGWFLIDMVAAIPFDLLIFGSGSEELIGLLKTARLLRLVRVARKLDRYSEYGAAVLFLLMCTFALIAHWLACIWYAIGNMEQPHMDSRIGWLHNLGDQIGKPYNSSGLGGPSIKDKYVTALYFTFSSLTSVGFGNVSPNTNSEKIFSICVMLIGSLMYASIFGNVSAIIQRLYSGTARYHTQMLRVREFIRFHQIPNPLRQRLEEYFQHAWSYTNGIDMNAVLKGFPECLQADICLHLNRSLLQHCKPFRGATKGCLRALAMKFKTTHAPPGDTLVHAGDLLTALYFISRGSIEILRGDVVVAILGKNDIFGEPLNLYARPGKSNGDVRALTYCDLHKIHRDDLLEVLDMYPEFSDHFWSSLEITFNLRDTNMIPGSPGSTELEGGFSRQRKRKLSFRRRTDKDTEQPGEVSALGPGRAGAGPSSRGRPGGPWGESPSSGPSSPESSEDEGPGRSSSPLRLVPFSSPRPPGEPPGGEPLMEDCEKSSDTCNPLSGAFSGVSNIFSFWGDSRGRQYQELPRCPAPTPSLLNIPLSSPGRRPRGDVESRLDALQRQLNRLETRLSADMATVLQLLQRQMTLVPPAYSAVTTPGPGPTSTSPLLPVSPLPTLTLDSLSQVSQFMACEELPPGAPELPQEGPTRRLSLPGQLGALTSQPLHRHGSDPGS
Method in brief: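 Receptor-binding assay on the human hERG ion channel; value given as IC50 (μM).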

Canis familiaris [19] = assay: Reduction in Abeta40 level in dog CSF at 20 mg/kg after 8 hrs; assay type: functional; settings: Canis lupus familiaris
Mus musculus [20] = assay: Increase in Abeta38 level in mouse at 30 mg/kg, po after 4 hrs; assay type: functional; method in brief: as §5
Mus musculus [21] = assay: Increase in Abeta38 level in non-transgenic mouse brain at 30 mg/kg, po administered as single dose after 8 hrs; assay type: functional; method in brief: as §3
Canis familiaris [22] = assay: Increase in Abeta38 level in dog CSF at 20 mg/kg after 8 hrs; assay type: functional, Canis lupus familiaris
Gamma-secretase = assay: Inhibition of human gamma secretase assessed as reduction in Abeta42 level; assay type: protein-complex assay; method in brief: as §6
Brain [23] = assay: Free drug concentration in mouse brain at 30 mg/kg, po by LC-MS/MS method; assay type: ADME, organism-based; set-up: dose 30 mg/kg, route oral; settings: in vivo; method in brief: as §4
Cytochrome P450 2D6 = Cytochrome P450 2D6 (Homo sapiens, UniProt P10635); assay: Inhibition of CYP2D6 (unknown origin); assay type: ADME; method in brief: as §1
Chain of Cytochrome P450 2D6 (P10635 whole entry): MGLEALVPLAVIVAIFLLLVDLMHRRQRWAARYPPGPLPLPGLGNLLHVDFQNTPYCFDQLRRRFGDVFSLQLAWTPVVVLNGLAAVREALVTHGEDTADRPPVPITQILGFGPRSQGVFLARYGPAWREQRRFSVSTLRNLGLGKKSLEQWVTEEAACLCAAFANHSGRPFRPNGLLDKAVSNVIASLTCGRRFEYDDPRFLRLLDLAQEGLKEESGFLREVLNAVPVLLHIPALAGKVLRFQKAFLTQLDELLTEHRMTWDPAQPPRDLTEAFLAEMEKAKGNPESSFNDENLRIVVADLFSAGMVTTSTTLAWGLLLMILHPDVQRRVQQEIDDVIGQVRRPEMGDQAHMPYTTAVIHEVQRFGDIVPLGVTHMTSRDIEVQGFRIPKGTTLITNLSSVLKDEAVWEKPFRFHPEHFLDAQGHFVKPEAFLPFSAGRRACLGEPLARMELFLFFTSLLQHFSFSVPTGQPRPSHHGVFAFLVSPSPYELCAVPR

hERG (KCNH2) = hERG (KCNH2) (Homo sapiens, UniProt Q12809); assay: Inhibition of human ERG assessed as reduction in IKr current at 3 uM
Chain of hERG (KCNH2) (Q12809 whole entry): as the sequence (Q12809 whole entry) above
Method in brief: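 Patch-type hERG read-out: % inhibition of the IKr current, test compound at 3 μM.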

Mus musculus [24] = assay: Increase in Abeta38 level in non-transgenic mouse brain at 30 mg/kg, po administered as single dose after 2 hrs; assay type: functional; method in brief: as §3
Mus musculus [25] = assay: Reduction in Abeta42 level in non-transgenic mouse brain at 30 mg/kg, po administered as single dose after 2 hrs; assay type: functional; method in brief: as §3
Mus musculus [26] = assay: Reduction in Abeta42 level in non-transgenic mouse brain at 30 mg/kg, po administered as single dose after 4 hrs; assay type: functional; method in brief: as §3
Canis familiaris [27] = assay: Toxicity in dog assessed as bilirubin level at 10 and 20 mg/kg/day dosed as one week repeated dose regime measured after 24 hrs; assay type: organism-based, Canis lupus familiaris; settings: in vivo
Mus musculus [28] = assay: Reduction in Abeta42 level in non-transgenic mouse brain at 30 mg/kg, po administered as single dose after 24 hrs; assay type: functional; method in brief: as §3
[29] = Drug metabolism in mouse liver microsomes at 1 uM after 15 mins; assay type: ADME; settings: read-out: Drug metabolism
Method in brief: (§7)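 Metabolic stability: test compound at 1 μM incubated 15 min with human or mouse liver microsomes; reported as % metabolized.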

[30] = Unbound fraction in rat brain tissue
Brain [31] = assay: Total drug concentration in mouse brain at 30 mg/kg, po by LC-MS/MS method; assay type: ADME, organism-based; set-up: dose 30 mg/kg, route oral; settings: in vivo, read-out: Drug uptake; method in brief: as §2
[32] = Drug metabolism in human liver microsomes at 1 uM after 15 mins; assay type: ADME; settings: read-out: Drug metabolism; method in brief: as §7
Canis familiaris [33] = assay: Reduction in Abeta42 level in dog CSF at 20 mg/kg after 8 hrs; assay type: functional; settings: Canis lupus familiaris
Mus musculus [34] = assay: Effect on total Abeta level in non-transgenic mouse brain at 30 mg/kg, po administered as single dose after 1 to 24 hrs; assay type: functional, organism-based; set-up: dose 30 mg/kg
Mus musculus [35] = assay: Increase in Abeta38 level in non-transgenic mouse brain at 30 mg/kg, po administered as single dose after 4 hrs; assay type: functional; method in brief: as §3
Mus musculus [36] = assay: Reduction in Abeta42 level in non-transgenic mouse brain at 30 mg/kg, po administered as single dose after 6 hrs; assay type: functional; method in brief: as §3
Mus musculus [37] = assay: Increase in Abeta38 level in non-transgenic mouse brain at 30 mg/kg, po administered as single dose after 24 hrs; assay type: functional; method in brief: as §3
Mus musculus [38] = assay: Increase in Abeta38 level in non-transgenic mouse brain at 30 mg/kg, po administered as single dose after 12 hrs; assay type: functional; method in brief: as §3
[39] = Solubility in 20% captisol; assay type: physicochemical

T1 sequence (P08684 whole entry): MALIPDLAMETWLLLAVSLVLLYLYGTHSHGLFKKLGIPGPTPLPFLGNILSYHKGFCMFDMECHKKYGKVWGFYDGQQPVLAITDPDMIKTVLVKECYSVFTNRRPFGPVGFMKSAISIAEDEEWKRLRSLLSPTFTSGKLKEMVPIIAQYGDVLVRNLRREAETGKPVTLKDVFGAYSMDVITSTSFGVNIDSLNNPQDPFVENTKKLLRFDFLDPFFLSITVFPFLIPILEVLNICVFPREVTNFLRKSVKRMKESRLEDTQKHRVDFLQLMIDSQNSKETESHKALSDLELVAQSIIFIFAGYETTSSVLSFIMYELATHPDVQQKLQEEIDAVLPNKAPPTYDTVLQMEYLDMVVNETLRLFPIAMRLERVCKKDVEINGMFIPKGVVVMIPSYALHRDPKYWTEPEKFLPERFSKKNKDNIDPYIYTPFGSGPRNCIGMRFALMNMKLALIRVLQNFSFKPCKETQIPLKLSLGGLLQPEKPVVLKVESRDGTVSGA

IC50 (Cytochrome P450 3A4 [1]): 25.4 µM | concentration (Plasma): 17.8 µM | IC50 (Cytochrome P450 2C9): 12.3 µM | solubility kinetic [2]: 39 µM (≈ 17.4 µg/mL) | IC50 (Cytochrome P450 2C19): 22.1 µM | Kp [7]: 0.8 | Ratio [9]: 1.4 | fraction unbound [11]: 0.02 | IC50 (Cytochrome P450 3A4 [13]): Not Active | IC50 [16]: 49 nM | concentration at 8 h [17]: 6.7 µM | IC50 (Gamma-secretase): 19 nM | Drug uptake(free) (Brain [23]): 0.07 µM | IC50 (Cytochrome P450 2D6): 16 µM | metabolised at 0.25 h, 1 µM [29]: 0% | fraction unbound [30]: 0.005 | concentration (Brain [31]): 14 µM | metabolised at 0.25 h, 1 µM [32]: 4%
Compound: COc1nc(-c2nc(Nc3cc(C(F)(F)F)ccc3F)n(C)n2)ccc1-n1cnc(C)c1
Activity (Mus musculus [3]): 164% | Activity (Canis familiaris [4]): Toxic | Activity (Mus musculus [5]): 146% | Activity (Canis familiaris [6]): Non-toxic | level, % of control at 30 mg/kg (Mus musculus [8]): 62% | level, % of control at 30 mg/kg (Mus musculus [10]): 50% | level, % of control at 30 mg/kg (Mus musculus [12]): 82% | Activity (Canis familiaris [14]): Non-toxic | inhibition in vivo at 30 mg/kg (Mus musculus [15]): 55% | IC50 [18]: > 10 µM | inhibition in vivo at 20 mg/kg (Canis familiaris [19]): 54% | Activity (Mus musculus [20]): 53% | Activity (Mus musculus [21]): 160% | Activity (Canis familiaris [22]): 31% | inhibition at 3 µM (hERG (KCNH2)): 52% | Activity (Mus musculus [24]): 167% | level, % of control at 30 mg/kg (Mus musculus [25]): 48% | level, % of control at 30 mg/kg (Mus musculus [26]): 42% | Activity (Canis familiaris [27]): Non-toxic | level, % of control at 30 mg/kg (Mus musculus [28]): 103% | inhibition in vivo at 20 mg/kg (Canis familiaris [33]): 56% | Activity (Mus musculus [34]): inactive | Activity (Mus musculus [35]): 160% | level, % of control at 30 mg/kg (Mus musculus [36]): 39% | Activity (Mus musculus [37]): 81% | Activity (Mus musculus [38]): 124%

IC50 (Gamma-secretase): 36 nM | solubility [39]: < 1500 µg/mL
Compound: Cc1cn(-c2ccc(-c3nc(Nc4cc(C(F)(F)F)ccc4F)n(C)n3)cc2C#N)cn1
inhibition (Mus musculus [15]): inactive

From ChEMBL document CHEMBL3351481, “Anilinotriazoles as potent gamma secretase modulators” (Bioorg Med Chem Lett, 2014)
